Screens: PubChem BioAssay, several laboratories
Sampled rows, rich in hits. Any-hit rate of the full collection: about 2.1%.
ARNT TACC3 PPI: ARNT/TACC3 interaction disruption; AlphaScreen His-ARNT PAS-B/GST-TACC3 binding, luminescence; TACC3 fragment carries E629A point mutation; Q9Y6A5; inhibition, % at 9.99 µM; 390,000 compounds, 0.66% hits;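 active = mean inhibition of replicates at least 50% and at least half of replicates each reaching 50%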
Efflux pump mplx: blocks antifungal efflux pumps in multiplex yeast assay; S. cerevisiae Candida pump triplex, Nile Red efflux; inhibition, % at 10 µM; 330,000 compounds, 0.44% hits; AID 485275;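 active = plate passing quality check with inhibition over a set limit, or well fluorescence over plate mean plus 4 SD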;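 also: Nile Red retained in pooled yeast measured as flow cytometry median fluorescence; higher means more Nile Red kept so more efflux inhibition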
RTF Ca sens inh: cardiac RTF calcium desensitization; P19429+P45379; IANBD-labeled cardiac RTF, Ca2+ fluorescence; inhibition, % at 7.15 µM; 340,000 compounds, 0.12% hits;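 active = inhibition above the mean inhibition of all tested compounds plus 3 SD, cut at about 17% in these data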;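 also: assay run at fixed EC70 calcium of 1.6 mM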
Mot1-301 SUMO: inhibitors of SUMOylation pathway: yeast Mot1-301 growth rescue; S. cerevisiae Mot1-301 growth rescue, ATP luminescence, 38.5C; percent above DMSO median, 100 means doubled; growth rescue, % at 18.8 µM; AID 2716; 320,000 compounds, 1% hits;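 active = every valid replicate shows activation above 250% relative to neutral control wells; inactive = the rest, any valid replicate at or below 250%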
UCH37 DUB inh: human UCH37 deubiquitinating enzyme inhibition | Q9Y5K5 | 330,000 compounds, 0.33% hits | inhibition, % (concentration not given with the values) | purified proteasome/UCH37, Ub-AMC cleavage fluorescence | AID 588478;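 active = mean inhibition over replicate wells above about 20%, limit read from the data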
Target sequence (Q9Y5K5 whole entry, looked up): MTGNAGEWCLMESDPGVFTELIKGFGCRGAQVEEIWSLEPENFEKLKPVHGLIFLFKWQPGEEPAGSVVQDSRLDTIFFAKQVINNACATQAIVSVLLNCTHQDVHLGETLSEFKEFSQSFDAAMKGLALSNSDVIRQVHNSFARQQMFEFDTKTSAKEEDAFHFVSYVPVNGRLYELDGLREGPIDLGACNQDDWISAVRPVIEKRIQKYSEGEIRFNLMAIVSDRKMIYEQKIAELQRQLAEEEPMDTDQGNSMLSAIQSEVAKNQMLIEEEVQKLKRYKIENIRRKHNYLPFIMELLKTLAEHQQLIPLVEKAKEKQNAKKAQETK
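Reagent: Ub-AMC substrate; assay system: Proteasome-associated human UCH37 deubiquitinase; controls: no-proteasome and no-compound wells; read-out: % inhibition of Ub-AMC cleavage fluorescence; timing: 30 min preincubation with enzyme, 25 min cleavage at room temperature; signal: AMC fluorescence from Ub-AMC cleavage, excitation 355 nm, emission 460 nm; buffer or medium: Tris-HCl pH 7.4 plus ovalbumin, ATP-MgCl2, DTT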
RTF Ca sens act: cardiac RTF calcium sensitization; IANBD-labeled TnC RTF fluorescence at EC20 calcium; 0% EC20 calcium, 100% full calcium; activation, % at 7.2 µM; 340,000 compounds, 0.24% hits; AID 493008;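 active = activation above the mean over all tested compounds plus 3 SD, cut at about 30% in these data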;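 also: rise in fluorescence read as greater calcium sensitivity of cardiac thin filaments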
Hits are given with their value; 0 = inactive; - = no result given; + = active, no number; ! = a repeat was not active.

SMILES | ARNT TACC3 PPI | Efflux pump mplx | RTF Ca sens inh | Mot1-301 SUMO | UCH37 DUB inh | RTF Ca sens act
Cc1ccccc1S(=O)(=O)NNC(=O)C(=O)NNc1ccccn1 | 70 | 0 | 0 | 0 | 0 | 0
C[n+]1ccc(/C=C/c2c[nH]c3ccc(F)cc23)cc1 | 0 | 0 | 0 | 0 | 0 | 102
Cc1c(N)c(C(C)(C)C)cc(C(C)(C)C)c1[N+](=O)[O-] | 0 | 0 | 0 | 0 | 0 | 0
COc1cc(C=Nn2cnnc2)ccc1Oc1nc(Cl)ncc1F | - | - | - | - | 0 | -
CCCCCCc1c(C)c2ccc(OCC(=O)N[C@@H](Cc3ccccc3)C(=O)O)cc2oc1=O | 0 | 0 | 0 | 522.5 | 0 | 0
Cc1ccccc1NC(=S)C1=C(O)c2sccc2N(C)S1(=O)=O | 0 | 0 | 0 | 0 | 23 | 0
CCOC(=O)c1c2c(n(Cc3ccccc3)c1C)C(=O)C(=O)c1ccccc1-2 | 0 | - | 0 | - | - | 0
N#CC1=C(N)SC(N)=C(C#N)C1Cc1ccccc1 | 0 | 0 | 0 | 0 | 0 | 43
COCc1cc(C)nc(OCC(=O)NN=Cc2cccc(OC)c2)c1C#N | - | - | - | - | 0 | -
O=C(O)c1nc(Cl)c(Cl)c(NN=Cc2ccccc2C(F)(F)F)c1Cl | - | - | - | - | 0 | -
COCCOC(=O)C(C#N)c1nc2ccccc2nc1N1CCN(Cc2ccccc2)CC1 (stereo not drawn) | 0 | 0 | 0 | 0 | 0 | 0
COc1ccc(C(=O)Oc2cccc3cccnc23)cc1[N+](=O)[O-] | 56 | 0 | 0 | 0 | 0 | 0
O=C1NC(=S)S/C1=C\c1cc(Cl)ccc1Cl | 0 | - | 0 | - | 0 | 0
O=C(Nc1cccnc1)c1cn(-c2ccccc2)nc1-c1cccs1 | 0 | 0 | 0 | 0 | 0 | 0
CCOC(=O)/C(C#N)=C/Nc1ccccc1NS(=O)(=O)c1cccc(C(C)=O)c1 | 0 | 0 | 0 | 0 | 26 | 0
COc1ccc(-c2sc3cc4c(cc3c2-c2ccc(OCCN3CCOCC3)cc2)OCO4)cc1 | - | 0 | 0 | 0 | - | 0
O=C(NCc1ccccn1)c1ccc(/C=N/O)nc1 | 38 | 0 | 0 | 0 | - | 0
Cc1ccc(NC(=O)C2C3CCC(O3)C2C(=O)O)cc1Cl (stereo not drawn) | 0 | 0 | 0 | 355 | 0 | 0
O=C(CCN1CCOCC1)N/N=C/c1cc(Br)cc(Br)c1O | 70 | 0 | 0 | 0 | - | 0
O=C(/C=C/c1ccc(O)cc1)c1ccc(NC2=C(N3CCCCC3)C(=O)c3ccccc3C2=O)cc1 | 0 | 0 | 0 | 0 | 22 | 0
O=C(O)CCC(=NNC(=O)CNC(=O)Cc1ccc(Cl)cc1)c1ccccc1 | - | - | - | - | 0 | -
CN(C(=O)C12CC3CC(CC(C3)C1)C2)C1(C)CCS(=O)(=O)C1 (stereo not drawn) | 0 | 0 | 0 | 0 | 30 | 0
CC(C)(C)c1ccc(OCC(=O)N/N=C/C2CC=CCC2)cc1 (stereo not drawn) | 24.7 | 0 | 0 | 0 | - | 0
O=c1nc(N2CCOCC2)nc(NN=Cc2ccc3c(c2)OCO3)[nH]1 | - | - | - | - | 0 | -
CCn1c(=O)cc(OCC(=O)N2CCN(C(=O)c3ccco3)CC2)c2ccccc21 | - | 0 | 0 | 707 | 0 | 0
SMILES | ARNT TACC3 PPI | Efflux pump mplx | RTF Ca sens inh | Mot1-301 SUMO | UCH37 DUB inh | RTF Ca sens act
CC1(C)OC(c2ccccc2)=C/C(=C/C=NNC(=O)c2ccncc2)O1 | - | - | - | - | 0 | -
CCN1CCN(C(=O)C(C)Nc2ccc(OC)cc2OC)CC1 (stereo not drawn) | 42.3 | 0 | 0 | 0 | - | 0
Cc1cc(Nc2ccc(Br)cc2)n2nc(C)nc2n1 | 11 | 0 | 0 | 0 | 0 | 0
CN1CCN(c2nc3c(c(=O)n(C)c(=O)n3C)n2Cc2ccccc2F)CC1 | 0 | 0 | 0 | 0 | 0 | 52.2
Cc1sc(NN=Cc2cccnc2)nc1-c1ccc(Cl)cc1 | - | - | - | - | 0 | -
CN(C)S(=O)(=O)N1CCC(Oc2cccc(C(=O)NCCC3=CCCCC3)c2)CC1 | 0 | 0 | 0 | 0 | 22 | 0
Cc1ccc(-n2nnc3c(=O)n(Cc4cccc(C)c4)cnc32)cc1 | 0 | 0 | 0 | 404.7 | 0 | 0
COc1ccc(C(=O)/C=C/c2ccccc2)c(OC)c1 | 0 | 0 | 0 | 0 | 0 | 0
C[n+]1c2cc(N)ccc2cc2ccc(N)cc21 | 28! | - | 0 | - | - | +
CNc1oc(-c2cccs2)nc1C#N | - | 0 | 0 | 0 | 0 | 0
CN(CCNC(=O)c1cc2c(=O)n(C)c3ccccc3c2n1C)Cc1ccccc1 | 0 | 0 | 0 | 0 | 0 | 0
O=C(CSc1nc(C(F)(F)F)cc(=O)[nH]1)N1CCCCCC1 | 0 | 0 | 0 | 0 | 0 | 0
CCOc1ccc(C(=O)Oc2cc(C)[nH]c(=O)c2[N+](=O)[O-])cc1 | 0 | 0 | 0 | 0 | 0 | 0
C=CCSc1nnc(-c2cc3c(C(F)(F)F)nn(C)c3s2)n1C | 0 | 0 | 0 | 0 | 0 | 0
COC(=O)c1ccc(CS(=O)(=O)c2ccc(F)cc2)o1 | 0 | 0 | 0 | 0 | 0 | 32
COC(=O)c1cccc(NC(=O)COc2cccc([N+](=O)[O-])c2)c1 | 0 | 0 | 0 | 0 | 33 | 0
O=C(O)/C(=C\c1cccc(F)c1)c1ccc(S(=O)(=O)N2CCCC2)s1 | 0 | 0 | 0 | 0 | 0 | 0
CC(C(=O)N1c2ccc(F)cc2CCC1C)N1C(=O)c2ccccc2C1=O (stereo not drawn) | 0 | 0 | 0 | 262 | 0 | 0
O=C(CN1CCSCC1)NN=Cc1ccc(F)c(F)c1 | - | - | - | - | 0 | -
O=C(CCSc1ccccc1)Nc1ccc(S(=O)(=O)Nc2ncccn2)cc1 | 0 | 0 | 0 | 0 | 0 | 0
COc1ccc(-c2nc(C#N)c(N3CCCCCC3)o2)cc1OC | 0 | 0 | 0 | 348 | 0 | 0
COc1cc(/C=C2\SC(=Nc3ccc(Cl)c(C(=O)O)c3)NC2=O)c(Br)c(Br)c1O | 0 | 0 | 0 | 0 | - | 70
CCOC(=O)NC1(NC(C)C)Oc2ccccc2O1 | - | 0 | 0 | 0 | 0 | 0
O=C(O)c1ccc(NN=Cc2ccc3c(c2)OCO3)cc1 | - | - | - | - | 0 | -
COc1ccc(C(=O)/C=C/c2ccc(N(C)C)cc2)c(OC)c1 | 0 | 0 | 0 | 0 | 0 | 81
SMILES | ARNT TACC3 PPI | Efflux pump mplx | RTF Ca sens inh | Mot1-301 SUMO | UCH37 DUB inh | RTF Ca sens act
Cc1cccc(COc2ccc(C=NNC(=O)c3nnn(-c4nonc4N)c3CN3CCCCC3)cc2)c1 | - | - | - | - | 0 | -
Clc1ccc(-n2nnnc2Sc2ncnc3sccc23)cc1 | 0 | 0 | 0 | 577.9 | 0 | 0
CCN1C(=O)/C(=C\N(C)C)NC1=S | 0 | 0 | 0 | 0 | 0 | 0
COc1ccccc1/C=C/C=C1\Oc2c(ccc(O)c2CN2CCN(CCO)CC2)C1=O | 0 | 0 | 0 | 0 | 0 | 239
C[n+]1ccc(/C=C/c2ccc(Br)cc2)cc1 | 0 | 0 | 0 | 0 | 0 | 0
COc1cccc(-c2noc(Cn3nc(C)c([N+](=O)[O-])c3C)n2)c1 | 0 | 0 | 0 | 0 | 24 | 0
CC12CCC(C(=O)NN=Cc3ccc(O)cc3)(OC1=O)C2(C)C (stereo not drawn) | - | - | - | - | 0 | -
COc1ccc(-c2cc(C(=O)NCC3CCCO3)c3ccccc3n2)c(OC)c1 (stereo not drawn) | 0 | 0 | 0 | 0 | 0 | 0
O=[N+]([O-])c1ccc(-c2ccc(/C=N/Nc3nc(NCc4ccccc4)nc(N4CCOCC4)n3)o2)cc1 | 0 | 0 | 0 | 0 | - | 0
CCN(CC)c1ccc2cc(-c3nc4ccccc4n3C)c(=O)oc2c1 | 0 | 0 | 0 | 0 | 0 | 102
COc1ccc(C(=O)NC(=S)Nc2ccc(CN3CCOCC3)cc2)cc1Cl | 0 | 0 | 0 | 0 | 0 | 0
Cc1cc(C(=O)NN=Cc2ccc3c(c2)OCO3)c(C)n1-c1ccc(F)cc1 | - | - | - | - | 0 | -
